In ChEMBL document CHEMBL4823251, “Structure-Based Exploration of Selectivity for ATM Inhibitors in Huntington's Disease” (J Med Chem, 2021):
≈ marks a conversion by molar mass, not a printed value.

Experiments:
[1] = organism: Homo sapiens; assay: Selectivity ratio of Ki for full length recombinant GST-tagged VPS34 expressed in baculovirus expression system using PI/PS as substrate incubated for 60 mins in presence of ATP at Km concentration by luminescence assay to Ki for full length recombinant FLAG-tagged human ATM assessed as decrease in p53 S15 phosphorylation using full length myc-tagged p53 as substrate incubated for 30 mins in presence of ATP by ELISA
How it was run: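 ADP-Glo luminescence read-out. ATM reaction: 0.75 nM enzyme, 25 nM myc-p53, 10 μM ATP, 30 min at 20 °C, p53 S15 phosphorylation by ELISA. Ki values are means of at least two experiments.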

[2] = Apparent permeability across apical to basolateral side in MDCK-MDR1 cells after 1 hr by LC-MS/MS analysis; assay type: ADME, cell-based, Canis lupus familiaris; conditions: dog
How it was run: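 MDCKII-MDR1 and wild-type cells seeded at 2 × 10⁵ cells/well on Transwells and cultured 3 days. Test compound at 10 μM in HBSS with 25 mM HEPES, pH 7.4, added apical or basolateral in duplicate. Lucifer yellow used as integrity check; wells above 100 nm/s rejected. Sampled after 1 h at 37 °C and quantified by LC–MS/MS. Papp taken from the apical-to-basal direction.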

[3] = Kinetic solubility of the compound in pH 7.4 PBS buffer incubated for 2 hrs using orbital shaker by LC-UV mass spectrometry; assay type: physicochemical; conditions: read-out: Kinetic_solubility
How it was run: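 Shaken on an orbital shaker for 2 h at room temperature, then filtered. Filtrate analysed by LC-UV with MS confirmation, calibrated against 200 μM and 10 μM DMSO dilutions.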

[4] = biological target: T1, Serine-protein kinase ATM (Homo sapiens, UniProt Q13315); assay: Inhibition of full length recombinant FLAG-tagged human ATM assessed as decrease in p53 S15 phosphorylation using full length myc-tagged p53 as substrate incubated for 30 mins in presence of ATP by ELISA
T1 sequence (Q13315 whole entry): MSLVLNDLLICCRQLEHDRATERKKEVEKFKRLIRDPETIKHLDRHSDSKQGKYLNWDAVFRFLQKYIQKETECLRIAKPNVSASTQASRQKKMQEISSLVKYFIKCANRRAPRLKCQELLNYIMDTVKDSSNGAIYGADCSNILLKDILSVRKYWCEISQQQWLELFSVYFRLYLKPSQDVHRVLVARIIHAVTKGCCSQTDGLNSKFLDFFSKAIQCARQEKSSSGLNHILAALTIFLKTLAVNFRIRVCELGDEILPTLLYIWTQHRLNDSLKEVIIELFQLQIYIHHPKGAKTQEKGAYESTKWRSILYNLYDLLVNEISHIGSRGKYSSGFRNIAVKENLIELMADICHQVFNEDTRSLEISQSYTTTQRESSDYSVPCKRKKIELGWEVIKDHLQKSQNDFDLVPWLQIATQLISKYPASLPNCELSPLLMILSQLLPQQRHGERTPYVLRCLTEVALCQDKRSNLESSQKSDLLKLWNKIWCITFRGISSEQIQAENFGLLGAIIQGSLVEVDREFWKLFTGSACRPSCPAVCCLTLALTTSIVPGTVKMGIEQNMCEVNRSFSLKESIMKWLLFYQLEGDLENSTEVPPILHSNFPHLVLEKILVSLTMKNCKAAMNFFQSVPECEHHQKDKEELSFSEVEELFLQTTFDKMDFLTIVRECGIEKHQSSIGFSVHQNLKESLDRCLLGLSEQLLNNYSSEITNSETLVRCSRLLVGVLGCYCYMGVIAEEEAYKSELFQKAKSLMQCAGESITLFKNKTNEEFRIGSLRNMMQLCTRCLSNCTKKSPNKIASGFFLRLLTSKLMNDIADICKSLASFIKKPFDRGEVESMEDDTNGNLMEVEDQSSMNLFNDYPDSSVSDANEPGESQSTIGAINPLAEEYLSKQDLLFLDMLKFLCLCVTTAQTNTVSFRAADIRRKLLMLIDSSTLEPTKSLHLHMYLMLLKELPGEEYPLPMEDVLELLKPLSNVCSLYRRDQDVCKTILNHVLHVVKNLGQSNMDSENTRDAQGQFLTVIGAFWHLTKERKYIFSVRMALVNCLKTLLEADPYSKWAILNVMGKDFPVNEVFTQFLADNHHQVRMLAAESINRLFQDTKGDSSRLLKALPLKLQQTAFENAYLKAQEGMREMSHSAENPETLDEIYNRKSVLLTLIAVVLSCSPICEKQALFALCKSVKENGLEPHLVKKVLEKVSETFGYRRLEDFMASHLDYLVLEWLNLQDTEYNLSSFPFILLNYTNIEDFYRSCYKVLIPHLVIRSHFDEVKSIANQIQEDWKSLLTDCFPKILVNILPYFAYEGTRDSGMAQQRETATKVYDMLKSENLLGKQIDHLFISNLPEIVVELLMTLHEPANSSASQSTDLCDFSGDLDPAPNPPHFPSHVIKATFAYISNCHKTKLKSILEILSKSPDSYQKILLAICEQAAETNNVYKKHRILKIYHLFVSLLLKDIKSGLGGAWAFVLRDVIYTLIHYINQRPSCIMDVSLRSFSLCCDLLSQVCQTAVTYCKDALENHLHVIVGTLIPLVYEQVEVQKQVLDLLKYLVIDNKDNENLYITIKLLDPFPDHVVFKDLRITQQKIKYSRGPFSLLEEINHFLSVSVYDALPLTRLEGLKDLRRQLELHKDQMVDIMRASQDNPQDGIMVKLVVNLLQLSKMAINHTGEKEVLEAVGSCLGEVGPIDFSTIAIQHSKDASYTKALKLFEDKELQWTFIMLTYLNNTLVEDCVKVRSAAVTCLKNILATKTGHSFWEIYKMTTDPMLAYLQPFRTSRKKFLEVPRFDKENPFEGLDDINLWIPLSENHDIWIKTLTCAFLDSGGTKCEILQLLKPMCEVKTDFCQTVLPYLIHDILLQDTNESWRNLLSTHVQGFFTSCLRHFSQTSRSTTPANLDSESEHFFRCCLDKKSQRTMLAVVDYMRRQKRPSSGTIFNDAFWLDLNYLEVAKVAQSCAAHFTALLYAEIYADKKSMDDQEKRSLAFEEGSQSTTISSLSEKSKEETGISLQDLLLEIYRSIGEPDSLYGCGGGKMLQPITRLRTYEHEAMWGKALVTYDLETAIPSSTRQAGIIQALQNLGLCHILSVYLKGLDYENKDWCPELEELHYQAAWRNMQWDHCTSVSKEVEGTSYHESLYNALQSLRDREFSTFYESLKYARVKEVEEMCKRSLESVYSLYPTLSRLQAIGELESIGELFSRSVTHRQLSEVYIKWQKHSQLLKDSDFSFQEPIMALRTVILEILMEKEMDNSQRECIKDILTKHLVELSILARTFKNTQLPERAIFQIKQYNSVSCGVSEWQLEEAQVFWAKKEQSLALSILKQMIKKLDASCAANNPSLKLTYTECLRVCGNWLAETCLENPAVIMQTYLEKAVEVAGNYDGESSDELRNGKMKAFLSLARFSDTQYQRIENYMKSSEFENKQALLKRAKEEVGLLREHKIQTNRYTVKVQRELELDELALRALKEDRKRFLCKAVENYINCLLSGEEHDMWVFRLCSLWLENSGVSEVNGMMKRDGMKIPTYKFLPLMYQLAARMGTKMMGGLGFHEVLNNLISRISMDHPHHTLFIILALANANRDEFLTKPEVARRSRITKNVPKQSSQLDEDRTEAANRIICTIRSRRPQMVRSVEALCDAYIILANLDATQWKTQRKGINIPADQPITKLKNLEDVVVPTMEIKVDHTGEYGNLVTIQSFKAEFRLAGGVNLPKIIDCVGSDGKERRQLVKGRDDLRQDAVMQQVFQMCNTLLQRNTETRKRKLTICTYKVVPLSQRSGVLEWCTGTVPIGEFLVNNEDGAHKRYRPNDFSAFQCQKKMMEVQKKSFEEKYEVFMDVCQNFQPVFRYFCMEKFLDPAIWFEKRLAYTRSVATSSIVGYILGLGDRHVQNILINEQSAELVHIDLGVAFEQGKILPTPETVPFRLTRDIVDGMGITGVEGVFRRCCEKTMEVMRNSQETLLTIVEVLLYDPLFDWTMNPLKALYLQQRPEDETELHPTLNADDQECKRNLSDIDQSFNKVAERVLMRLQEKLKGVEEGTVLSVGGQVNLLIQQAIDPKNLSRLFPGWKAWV
How it was run: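 Buffer was 25 mM HEPES pH 7.5 with MgCl₂, MnCl₂, Brij-35, glycerol, BSA and DTT (0.1% DMSO); reaction ran 30 min at 20 °C and was stopped with 70 mM EDTA. Product captured on anti-myc-coated plates and detected with anti-p53 pS15, HRP secondary and TMB, absorbance at 450 nm.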

[5] = biological target: Phosphatidylinositol 3-kinase catalytic subunit type 3 (Homo sapiens, UniProt Q8NEB9); assay: Inhibition of full length recombinant GST-tagged human VPS34 expressed in baculovirus expression system using PI/PS as substrate incubated for 60 mins in presence of ATP at Km concentration by luminescence assay
Phosphatidylinositol 3-kinase catalytic subunit type 3, sequence (Q8NEB9 whole entry): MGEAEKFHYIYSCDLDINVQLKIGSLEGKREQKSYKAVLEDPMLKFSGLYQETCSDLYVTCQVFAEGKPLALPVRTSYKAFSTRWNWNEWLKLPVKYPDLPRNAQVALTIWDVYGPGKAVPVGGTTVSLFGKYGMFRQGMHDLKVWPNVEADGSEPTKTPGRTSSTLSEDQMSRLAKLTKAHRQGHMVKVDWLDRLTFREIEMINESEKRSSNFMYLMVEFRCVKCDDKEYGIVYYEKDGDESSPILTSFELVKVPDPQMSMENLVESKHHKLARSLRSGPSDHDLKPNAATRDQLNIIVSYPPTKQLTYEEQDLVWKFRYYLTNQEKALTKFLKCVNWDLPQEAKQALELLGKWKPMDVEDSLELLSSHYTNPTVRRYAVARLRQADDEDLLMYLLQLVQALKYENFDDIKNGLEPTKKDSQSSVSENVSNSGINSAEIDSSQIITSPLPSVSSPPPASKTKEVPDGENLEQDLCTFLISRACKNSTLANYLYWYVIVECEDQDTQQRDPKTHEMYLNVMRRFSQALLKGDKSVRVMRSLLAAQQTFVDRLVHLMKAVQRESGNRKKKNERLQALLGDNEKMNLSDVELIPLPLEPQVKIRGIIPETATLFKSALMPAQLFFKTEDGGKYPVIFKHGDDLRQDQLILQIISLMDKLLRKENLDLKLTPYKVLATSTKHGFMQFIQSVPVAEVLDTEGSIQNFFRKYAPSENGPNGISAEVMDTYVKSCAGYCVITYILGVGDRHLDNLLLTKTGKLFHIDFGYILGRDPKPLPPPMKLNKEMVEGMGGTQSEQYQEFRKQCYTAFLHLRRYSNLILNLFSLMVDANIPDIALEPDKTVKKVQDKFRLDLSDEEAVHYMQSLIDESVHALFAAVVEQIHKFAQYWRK

[6] = Intrinsic clearance in C57Bl/6 mouse pooled liver microsomes at 1 uM measured up to 40 mins in presence of NADPH by LC-MS/MS analysis; assay type: ADME, Microsome; conditions: read-out: CLH
How it was run: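 Reaction started with 1 mM NADPH. Sampled at 0, 5, 10, 20 and 40 min, quenched in acetonitrile with internal standard, and analysed by LC–MS/MS.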

[7] = Effective efflux ratio of apparent permeability across basolateral to apical over apical to basolateral side in MDCK-MDR1 cells assessed as efflux ratio after 1 hr by LC-MS/MS analysis; assay type: ADME, cell-based, Canis lupus familiaris; conditions: dog, mdck-mdr1, 1 h
How it was run: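 MDCKII MDR1 and wild-type cells seeded at 2 × 10⁵ cells/well in Transwells, cultured 3 days. Test compounds 10 μM in HBSS with 25 mM HEPES pH 7.4, dosed apical or basolateral in duplicate, 1 h at 37 °C. Lucifer yellow monolayer check, wells above 100 nm/s rejected. LC–MS/MS read-out. ER = Papp B>A/A>B. EER = MDR1 ER over wild-type ER.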

[8] = biological target: T1, Serine-protein kinase ATM; assay: Inhibition of ATM in human U2OS cells assessed as reduction in etoposide-stimulated KAP1 phosphorylation incubated for 60 mins by immunoreactivity assay; assay type: cell-based
How it was run: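 U2OS cells plated overnight at 6k cells/well (37 °C, 5% CO₂), then treated with compound titrations (0.3% DMSO) plus 100 μM etoposide for 60 min. Cells fixed in cold methanol and stained for phospho-KAP1 and total KAP1 using IRDye secondaries on a LI-COR Odyssey. IC50 is the mean of at least two experiments.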

Row | SMILES | Ratio Ki [1] | Papp A→B at 1 h [2] [×10⁻⁶ cm/s] | solubility kinetic at 2 h [3] [µg/mL] | Ki [4] [nM] | Ki [5] [nM] | CLint scaled at 1 µM [6] [mL/min/kg] | Ratio [7] | IC50 [8] [nM]
1 | O=c1cc(N2CCOCC2)cc(N2CCC[C@@H]2Cc2ccccc2)[nH]1 | 1 | 59.9 | > 68 | 6 | 9 | 115 | 4.8 | 
2 | C[C@@H]1CN(c2cc(=O)[nH]c(N3C[C@H]4C[C@H]4[C@@H]3Cc3ccccc3)n2)CCO1 | 490 |  | 48 (≈ 131 µM) | 2 | 880 |  |  | 
3 | COc1ccc2c(c1)Cc1cccc(-c3cc(N4CCOCC4)nc(O)n3)c1S2 | 21 |  | < 2 | 160 | 3300 |  |  | > 30000
4 | O=c1cc(N2CCOCC2)nc(N2C[C@H]3C[C@H]3[C@@H]2Cc2ccccc2)[nH]1 | 105 |  | 54 (≈ 153 µM) | 0.2 | 21 |  |  | 130
5 | C[C@@H]1CN(c2cc(=O)[nH]c(N3C[C@@H]4C[C@@H]4[C@@H]3Cc3ccccc3)n2)CCO1 | 1700 |  | < 2 | 0.9 | 1500 |  |  | 
6 | O=c1cc(N2CCOCC2)cc(N2CCC[C@H]2Cc2ccccc2)[nH]1 | > 1 |  | > 55 | > 900 | 630 |  |  | > 30000
7 | COc1ccc2c(c1)Cc1cccc(-c3cc(O)nc(N4CCOCC4)n3)c1S2 | 1 |  | 4 (≈ 9.82 µM) | 25 | 35 |  |  | 6700
8 | O=c1cc(N2CCOCC2)cc(N2CCC(Cc3ccccc3)C2)[nH]1 (configuration not stated) |  |  | 5 (≈ 14.7 µM) | > 1200 |  |  |  | > 30000
9 | O=c1cc(N2CCOCC2)cc(N2CCCC2Cc2ccccc2)[nH]1 (racemic) | 2 |  | > 68 | 30 | 49 |  |  | 4000
10 | O=c1cc(N2CCOCC2)cc(N2CCC(F)(F)[C@@H]2Cc2ccccc2)[nH]1 | 6.5 | 75.2 | 65 (≈ 173 µM) | 6 | 39 | < 65 | 2.6 | 
11 | C[C@@H]1CN(c2cc(N3CCCCC[C@@H]3Cc3ccccc3)[nH]c(=O)c2)CCO1 | 200 |  | 70 (≈ 183 µM) | 1 | 1800 |  |  | 1600
12 | COc1ccc2c(c1)Cc1cccc(-c3cc(N4CCOCC4)cc(=O)[nH]3)c1S2 | 33 |  | 14 (≈ 34.4 µM) | 4 | 130 |  |  | 880
13 | COc1ccc2c(c1)Cc1cccc(-c3nc(O)cc(N4CCOCC4)n3)c1S2 |  |  | 2 (≈ 4.91 µM) | > 1600 | > 5000 |  |  | > 30000
14 | O=c1cc(N2CCOCC2)cc(N2CC[C@@H](F)[C@@H]2Cc2ccccc2)[nH]1 | 43 | 51.8 | > 71 | 3 | 110 | < 65 | 7.2 | 1300
15 | COc1ccc2c(c1)Cc1cccc(-c3cc(N4CCOCC4)cc(OC)n3)c1S2 | > 3 |  | < 2 | > 1600 | > 5000 |  |  | > 30000
16 | Oc1cc(N2CCC[C@@H]2Cc2ccccc2)nc(N2CCOCC2)n1 | 3 |  | 59 (≈ 173 µM) | 87 | 270 |  |  | > 30000
17 | O=c1cc(N2CCOCC2)cc(N2C[C@@H]3C[C@@H]3[C@@H]2Cc2ccccc2)[nH]1 | 13 | 81.2 | 52 (≈ 148 µM) | 0.3 | 4 | 177 | 2.9 | 150
18 | Oc1cc(N2CCOCC2)nc(N2CCC[C@@H]2Cc2ccccc2)n1 | 16 | 77.5 | 34 (≈ 99.9 µM) | 1 | 16 | 261 | 4.5 | 500
19 | COc1ccc2c(c1)Cc1cccc(-c3cc(N4CCOCC4)[nH]c(=O)c3)c1S2 |  |  |  | > 1000 |  |  |  | > 30000
20 | CO[C@@H]1CCN(c2cc(N3CCOCC3)cc(=O)[nH]2)[C@H]1Cc1ccccc1 |  | 31.9 | 72 (≈ 195 µM) | 23 |  | < 65 | 12 | 3500
21 | O=c1cc(N2CCOCC2)nc(N2CCCCC[C@@H]2Cc2ccccc2)[nH]1 | 80 | 58.1 | 48 (≈ 130 µM) | 0.1 | 8 | 287 | 3.1 | 200
22 | COc1ccc2c(c1)Cc1cccc(-c3cc(N4CCOCC4)cc(=O)n3C)c1S2 | > 1 |  | 10 (≈ 23.8 µM) | > 1200 | 910 |  |  | > 30000
23 | C[C@@H]1CN(c2cc(N3C[C@H]4C[C@H]4[C@@H]3Cc3ccccc3)[nH]c(=O)c2)CCO1 |  |  | 62 (≈ 170 µM) |  | > 5000 |  |  | 
24 | C[C@@H]1CN(c2cc(=O)[nH]c(N3CCCCC[C@@H]3Cc3ccccc3)n2)CCO1 | 840 |  | 11 (≈ 28.8 µM) | 1 | 840 |  |  | 
25 | COc1ccc2c(c1)Cc1cccc(-c3cc(=O)cc(N4CCOCC4)[nH]3)c1S2 |  |  | 3 (≈ 7.38 µM) | 110 |  |  |  | > 30000
26 | O=c1cc(N2CCOCC2)nc(N2C[C@@H]3C[C@@H]3[C@@H]2Cc2ccccc2)[nH]1 | 8 |  | < 2 | 0.6 | 5 |  |  | 
